Drawing on the RNAGym collection of RNA variant scans (doi:10.1126/science.aae0568), this text covers yeast fitness for 38 variants.

This sample holds only a part of the variants without activity. A value given as a limit tells only on which side of the number the result lay.

B1: tRNA (parent)
chain: GUUCCGUUGGCGUAAUGGUAACGCGUCUCCCUCCUAAGGAGAAGACUGCGGGUUCGAGUCCCGUACGGAACG

This data set covers variants of B1. In words: yeast fitness relative to wild type (ratio to wild type); higher = fitter; tRNA-Arg(CCU), competitive growth, 37 C, YPD. The method, boiled down:
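Gene amplicons from the start population and from each of six end populations were read by 100-nucleotide paired-end sequencing. Those end populations came from pooled Saccharomyces cerevisiae strains carrying tRNA-Arg(CCU) gene variants at the native locus, competed in YPD at 37°C for 24 hours. Fitness relative to wild type was worked out from changes in genotype frequencies. Genotypes needed ≥ 100 starting reads, and estimates < 0.5 were set to 0.5.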
As to GUUCCGUUGGCGUAAUGCUAACGCGUUUCCCUCCUAAGGAGAAGACUGCGGGUUCGAGUCCCGUACGCAACG, the yeast fitness is 0.548.
The same measure for GUUCCGUUGGCGUAAUGCUAACGCGUCUCCCUCCUAAGGAGAAGACUGCGGGUUCGAGUCCCGUAUGGAACG: 0.59; for GUUCCGUUGGCGUAAUGCUAACGCGUCUCCCUCCUAAGGAGAAGACUGCGGGUUCGUGUCUCGUACGGAACG: no more than 0.5; for GUUCCGUUGGCGUAAUGCUAAUGCGUCUCCCUCGUAAGGAGAAGACUGCGGGUUCGAGUCCCGUACGGAACG: 0.688.
The same measure for GUUCCGUUGGCGUAAUGCUAACGCGUCUCGCUCCUAAGGAGAAGAUUACGGGUGCGAGUCCCGUACGGAACG: no more than 0.5.
The same measure for GUUCCGUUGGCGUAAUGCUAACGCGUCUCCCUCCUAAGGAGCCGACUGCGGGUUCGAGUCCCGUAGGGAACG: no more than 0.5; for GUUCCGUUGGCGUAAUGCUAACGCGUCUCCCUCCUAAGGCGAAGACUGGGGGUUCGAGUCCCAUACGGAACG: 0.553.
Turning to GUUCCGUUGGCGUAAUGCUAACGCGUCUCCCUCCUAAGGAGAAGACUGCGGGUUGGAGUCCCGUACGGAACG, the yeast fitness is 0.585.
On to GUUCCGUUGGCGUAAUGCUAACGCGUCUCCCUCCUAAGGAGAAGACUGCGGGUUUGAGUCCCGUACGGAACG, for which the yeast fitness came to 0.532.
Turning to GUUCCGUUGGCGUAAUGCUAACGGGUCUCCCUCUUAAGGAGAAGACUGAGGGUUCGAGUCCCGCACAGAACG, the yeast fitness was no more than 0.5.
The value for GUUCCGUUGGCGUAAUGCUAACGCGUCUCCCUCCUAAGGAGAAGUCUGCGGGUUCGAGUCCCGUACGGAACG was 0.549.
As for GUUCCGUUGGCGUAAUGCUAACGCGUCUCCCUCCUAAGGGGGAGACUGCGGGUUCGAGUCCCGUAGGGAACG, the yeast fitness is no more than 0.5.
Consider GUUCCGUUGGCGUAAUGCUAACGCGUCUCUCUCCUAAGGAGAAGUCUGCGGGUUCGAGUCCCGUACGGAACG, for which the yeast fitness was 0.549.
Take GUUCCGUUGGCGUAAUGCUAACACCUCUCCCUCCUAGGGAGAAGACUGCGGGUUCGAGUCCCGUGCGGAACG: the yeast fitness was no more than 0.5.
The same measure for GUUCCGUUGGCGUAAUGCUAACGCGUCUCCCUACUCAGGAGAAGACUGCGCGUUCGAGUCCCGUACGGAACG: no more than 0.5; for GUUCCGUUGGCGUAAUGCUAACACAUCUCCCUCCUAAGGAGAAGACUGUGGGUUCGAGUGCCGUACGGAACG: no more than 0.5.
The same measure for GUUCCGUUGGCGUAAUGCUAACGCGUUUCCCUCCUAAGGAGAAGACUGCGGGUUCGAGUCACGUACGGAACG: no more than 0.5; for GUUCCGUUGGCGUAAUGCUAACGCCUCUCCCUUCUAAGGAGAAGACUGCGGGUUCGAGUCUCGUACGGAACG: no more than 0.5.
The value for GUUCCGUUGGCGUAAUGCUAACGCGUCUCCCUGCUAAGGAGAAGACUGAGGGUUUGAGUCCCGUACGGAACG was 0.517.
As to GUUCCGUUGGCGUAAUGCUAACGCGUUUCCCUCCUAAACAGAAGACUGCGGGUUCGAGUCCCGCACGGAACG, the yeast fitness is no more than 0.5.
The value for GUUCCGUUGGCGUAAUGCUAACGCGUGUCCCUCCUAAGGAGAAGACUACGGGUUCGAGUCCCGUAGAGAACG was no more than 0.5.
The same measure for GUUCCGUUGGCGUAAUGCUAACGCGUCUCCCUCCUAAGGAGAAGACUGCGGGUUCGAGUCCCGUACGGACCG: 0.687; for GUUCCGUUGGCGUAAUGCUAACGCGUCUCCCUCCUAAGGGGAAGACUGCGGGUUCGAGUCCCGUACGGAACG: 0.64.
As to GUUCCGUUGGCGUAAUGCUAACCCGUCUCCCUCCUAAGGAGAAGACUACGGGUUCGAGUCCCGUACGGAACG, the yeast fitness was no more than 0.5.
For GUUCCGUUGGCGUAAUGCUAACGCGUCUCCCUACUAAGGAGAAGACUGCGGGUACGAGUCCAGUACGGAACG, the yeast fitness stood at 0.577.
The same measure for GUUCCGUUGGCGUAAUGCUAACGCGUCUCCAUCCUAAGGAGAGGACUGCGGGUUCGACUCCCGUGCGGAACG: no more than 0.5; for GUUCCGUUGGCGUAAUGCUAACGGGUCUCCCUCCCAAGGAGAAGACUGCCGGUUGGAGUCCCGUACGGAACG: no more than 0.5; for GUUCCGUUGGCGUAAUGCUAACGCCUCGCCCUCCUAAGGAGGAGACCGUGGGUUCGUGUCCCGUACGGAACG: no more than 0.5.
As to GUUCCGUUGGCGUAAUGCUAACGCGUCUCCCUCCUAAGCAGAAGACUGCAGGUUCGAGUCCCGUACGGAACG, the yeast fitness is no more than 0.5.
Consider GUUCCGUUGGCGUAAUGCUAACGCGUCUCCCUCCUAAGGAGAAGAUUGCGGGUUCGAGUCGCGUACGGAACG, for which the yeast fitness was no more than 0.5.
The value for GUUCCGUUGGCGUAAUGCUAACGCGUCUCCCUCCUAAGGAGACGACUGCGGGUUCGAGUCCCGUACGGAACG was 0.719; that for GUUCCGUUGGCGUAAUGCUAACACCUCUCCCUCCUAGGGAGACGACUGCGGGUUGGAGUCCCAUACGAAACG was no more than 0.5.
The value for GUUCCGUUGGCGUAAUGCUAACGCGUCUCUGUCCUAAGGAGAAGACUGCAGGUUCGAGUCCCGUACGGAACG was no more than 0.5; that for GUUCCGUUGGCGUAAUGCUAAAGCGUCUUCCUCCUAAGGAGAAGCCUGCGGGUUCGAGUCCCGUACGGUACG was no more than 0.5; that for GUUCCGUUGGCGUAAUGCUAACGCCUCUCCCUCCUAAGGAGAAGACUGCGGGUUCGAGUCCCGUACGGAACG was 0.677.
For GUUCCGUUGGCGUAAUGCUAACGCGUCUCCCUCGUAAGGAGAAGACUGCGGGUUCGACUCCCGUACGGAACG, the yeast fitness is no more than 0.5.
GUUCCGUUGGCGUAAUGCUAACGCGUCUUCCUCCUAAGGAGAAGACUGCGGGUUCGAGUCCCGUACGGAACG: the yeast fitness was 0.546.
The value for GUUCCGUUGGCGUAAUGCUAACGAGUCUCCCUCCUAAGGAGAAGACUGCGGGUUCGCGUCCCGUAUGGCACG was no more than 0.5.
